HTRA1 inh: HTRA1 (human) protease inhibition | Q92743 | recombinant HTRA1, FP-rhodamine activity-based probe, fluorescence polarization | inhibition, % at 5.96 µM | 340,000 tested, 0.5% active; in the data active means inhibition above about 36%;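 further: 0% = enzyme with DMSO and 100% = wells lacking enzyme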
PRMT1 FP inh: PRMT1 (human) inhibition, primary screen; AID 652257; 370,000 tested, 1.3% active; inhibition, % at 2.79 µM; recombinant PRMT1, activity-based probe fluorescence polarization;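 active means inhibition above about 21% made by adding two undisclosed values, limit read from the data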
SIAE inh: inhibitors of human sialic acid acetylesterase SIAE; Q9HAT2; SIAE FP-Rh probe binding, fluorescence polarization; inhibition, % at 9.66 µM; 370,000 tested, 0.69% active; AID 1053197;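 active means inhibition above a cutoff: mean of compounds within the control limits plus 3 SD of those, cut at about 17% in these data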;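 further: 0% = plate median of compound wells and 100% = probe without SIAE protein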
Target sequence (Q9HAT2 whole entry, looked up): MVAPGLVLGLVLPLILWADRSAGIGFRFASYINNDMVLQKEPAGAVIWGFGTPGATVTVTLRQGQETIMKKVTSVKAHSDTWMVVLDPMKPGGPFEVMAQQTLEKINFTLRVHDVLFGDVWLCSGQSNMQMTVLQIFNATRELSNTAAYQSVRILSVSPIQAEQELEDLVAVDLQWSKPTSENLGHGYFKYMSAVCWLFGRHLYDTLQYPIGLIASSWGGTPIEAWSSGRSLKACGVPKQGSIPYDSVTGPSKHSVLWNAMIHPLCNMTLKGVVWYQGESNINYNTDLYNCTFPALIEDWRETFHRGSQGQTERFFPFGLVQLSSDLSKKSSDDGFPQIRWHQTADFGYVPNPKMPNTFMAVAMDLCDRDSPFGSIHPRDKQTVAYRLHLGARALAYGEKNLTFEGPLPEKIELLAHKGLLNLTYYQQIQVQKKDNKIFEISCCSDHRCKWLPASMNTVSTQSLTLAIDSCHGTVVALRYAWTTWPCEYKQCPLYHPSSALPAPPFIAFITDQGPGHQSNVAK
ABHD4 inh: inhibits mouse alpha/beta hydrolase domain 4. purified mABHD4, FP-Rh probe fluorescence polarization. 370,000 tested, 0.54% active. inhibition, % at 8.92 µM. Q8VD66;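 active means inhibition exceeding the mean over every tested compound plus 3 SD, cut at about 30% in these data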;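 further: 0% = plate median of compound wells and 100% = S159A mutant with DMSO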
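Assay system: Wild-type mouse ABHD4 protein | Medium: HEPES pH 7.0 buffer, 150 mM NaCl, 0.01% Pluronic F-127 | Incubation: Enzyme–compound pre-incubation 45 min, then probe 60 min, both 25 °C | Technique: Fluorescence polarization with parallel and perpendicular emission, 525/598 nm | Evaluation: % inhibition of FP-Rh probe binding versus controls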
PAD4 FP inh: blocks human protein arginine deiminase 4; Q9UM07; recombinant PAD4, RCA probe fluorescence polarization; inhibition, % at 6.36 µM; 330,000 tested, 0.41% active;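 active means percent inhibition above a cutoff equal to the mean of all tested compounds plus 3 SD, cut at about 15% in these data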;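 further: 0% = PAD4 with RCA probe and DMSO and 100% = probe without PAD4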
TCR CD3 inh: inhibitors of human TCR-CD3 interaction. inhibition, % at 9.4 µM. 360,000 tested, 0.37% active. TAMRA-labeled TCR probe fluorescence, biochemical;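 further: recombinant mutant TCR 2C K166C tagged with TAMRA read by polarization; 0% = receptor in buffer alone and 100% = receptor with positive control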
HTRA1 conf: HTRA1 (human) inhibition, confirmation. shares compounds with HTRA1 inh. recombinant HTRA1, FP-rhodamine activity-based probe, fluorescence polarization. inhibition, % at 5.96 µM. 1,600 tested, 66% active. AID 540248;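 active means mean inhibition over three repeats above a set limit taken from the earlier primary screen, cut at about 37% in these data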;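 further: 0% = HTRA1 with DMSO and 100% = wells lacking HTRA1; inhibitors block probe binding so polarization drops and inhibition rises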
BSA TAMRA ctr: BSA probe counter-screen for TCR-CD3 inhibitors; shares compounds with TCR CD3 inh; TAMRA-labeled BSA probe fluorescence counterscreen; inhibition, % at 9.4 µM; 1,200 tested, 10% active; AID 652035; in the data active means inhibition above about 23%;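 further: 0% = buffer low control and 100% = reference high control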
TCR-CD3 inh conf: TCR-CD3 interaction inhibition, confirmation | shares compounds with TCR CD3 inh | TAMRA-labeled TCR probe fluorescence binding assay | inhibition, % at 9.4 µM | 1,200 tested, 48% active
PRMT1 confirm: confirmation of human PRMT1 inhibitors | shares compounds with PRMT1 FP inh | AID 687036 | recombinant His-PRMT1, activity-based probe fluorescence polarization | inhibition, % at 2.79 µM | 3,300 tested, 42% active;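 active means mean inhibition across replicates above the hit cutoff derived for the earlier primary screen, cut at about 22% in these data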
mABHD4 conf: ABHD4 (mouse) inhibition, FP confirmation; shares compounds with ABHD4 inh; purified mABHD4, FP-Rh probe fluorescence polarization; inhibition, % at 8.92 µM; 1,800 tested, 55% active; AID 720658;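 active means mean inhibition across replicates above the hit cutoff set in the primary screen, cut at about 30% in these data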;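 further: 0% = wild-type ABHD4 with DMSO and 100% = catalytically dead S159A mutant with DMSO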
* hit, by the source's call; / = not tested or not shown; ! = not active in a repeat. An excerpt weighted towards active compounds, which were near 2.9% of everything screened. Unless noted, no stated cut-off is given here; in the data, active means inhibition above about 19%; inactive means the rest.

SMILES	HTRA1 inh	PRMT1 FP inh	SIAE inh	ABHD4 inh	PAD4 FP inh	TCR CD3 inh	HTRA1 conf	mABHD4 conf	others
Cc1ccc2nc(/C(C#N)=C/c3ccc(O)c(O)c3)[nH]c2c1	67*	27*	16	55*	-19	11	92*	52*
Oc1cccc(/C=N/N=C/c2cccc(O)c2O)c1O	36*	14	-12	36*	2	-4	45*	19
CCN(CC)c1ccc(N=Cc2cc(Br)ccc2O)cc1	60*	22*	11	45*	13	8	4	29
CN1CCc2cccc3c2[C@H]1Cc1ccc(O)c(O)c1-3	59*	86*	18*!	88*	6	-8	50*	28	PRMT1 confirm=38*
COc1ccc(OC)c(CN2C(=O)CSCCC2(C)c2nnnn2C2CCCC2)c1 (stereo not given)	/	-3	-3	4	/	/	/	/
Cc1cc(NC(=O)CSCC(=O)OCC(=O)Nc2ccc(OC(F)F)cc2)no1	6	1	8	9	0	1	/	/
CNc1ccc(Br)cc(C(=O)/C=C/c2cccc(Cl)c2Cl)c1=O	65*	25*	14	42*	/	7	33	35*	PRMT1 confirm=13
COC(=O)[C@]12C[C@H](CC(=O)NCCCN3CCCC3=O)C(=O)N(Cc3ccc(Cl)cc3Cl)C1=C[C@H](C(C)C)O[C@@H]2C1CC1	/	2	-1	6	/	/	/	/
Brc1ccc(N/N=C(/N=Nc2nn[nH]n2)c2ccccc2)cc1	62*	2	17*	91*	0	-2	88*	104*
O=[N+]([O-])c1ccc(Cl)c2c1C1C=CCC1C(c1ccccn1)N2 (stereo not given)	60*	14	12	43*	9	3	43*	74*
O=S(=O)(O)c1cc(Cl)cc(N=Nc2ccc(O)cc2O)c1O	40*	86*	7	70*	/	65*	38*	-14	BSA TAMRA ctr=65*;TCR-CD3 inh conf=54*;PRMT1 confirm=65*
O=C(N/N=C/c1ccccc1)c1ccc(CN2C(=O)c3cccc4cccc2c34)cc1	-37	-2	-7	-27	1	7	/	/
CCCCCCCCCCCCCCCCn1cc[n+](C)c1	66*	2	-1	44*	-2	-4	81*	51*
Cc1cc(N(C)C)ccc1N=Nc1ccc2ncccc2c1	37*	4	3	45*	1	-2	37*	54*
Cc1cc(C)c2cc(CN(Cc3ccc4c(c3)OCO4)Cc3nnnn3Cc3ccco3)c(=O)[nH]c2c1	-35	5	-10	-17	0	8	/	/
COc1ccc(-c2cc(C(=O)NN=Cc3ccc(C)s3)[nH]n2)cc1	/	7	-18	-14	/	/	/	/
CCCCCCOc1ccc(N2C(=O)CC(NCc3ccc(S(N)(=O)=O)cc3)C2=O)cc1 (stereo not given)	3	19	-7	-4	-4	4	/	/
CC(=NNC(=S)N1CCN(C2CCCCCC2)CC1)c1ccccn1	19	1	1	20	/	-1	/	/
Cc1cc(C)c2nc(NNC(=O)c3cc(=O)c4ccccc4o3)sc2c1	69*	13	2	40*	-3	-7	59*	61*
OCCNCCOc1ccccc1-c1ccccc1	-3	-1	2	1	-1	2	/	/
O=C1/C(=C\c2cccc(O)c2O)SC(=S)N1Cc1ccccc1	54*	94*	-6	13	9	-2	65*	/	PRMT1 confirm=14
O=C(NC(=S)NNC(=O)c1ccccc1O)c1ccco1	39*	-1	10	24	0	25*	67*	/	BSA TAMRA ctr=-9;TCR-CD3 inh conf=19
CCN=c1scc(C)n1/N=C/c1ccc(O)c(O)c1O	60*	60*	9	60*	3	27*	81*	49*	BSA TAMRA ctr=-20;TCR-CD3 inh conf=41*
COc1ccc2[nH]c(O)c(N=NC(=O)c3ccc(NS(=O)(=O)c4cccs4)cc3)c2c1	45*	6	17	29	4	3	34	/
O=c1c2ccccc2sc2nc(C3CCCCC3)n(Cc3ccco3)c(=O)c12	-20	18	-18	-32	/	1	/	/
SMILES	HTRA1 inh	PRMT1 FP inh	SIAE inh	ABHD4 inh	PAD4 FP inh	TCR CD3 inh	HTRA1 conf	mABHD4 conf	others
COc1ccc(S(=O)(=O)Cc2ccc(C(=O)NCc3ccccn3)o2)cc1	9	1	6	2	2	3	/	/
COc1ccc(C2=CC(=O)N(Nc3ccccc3)C2=O)cc1	/	8	1	17	3	7	/	/
NNc1nc(-c2ccccc2)c2cc(Cl)ccc2n1	5	2	5	6	-1	2	/	/
CO[C@H]1/C=C/O[C@@]2(C)Oc3c(C)c(O)c4c(O)c(c(C=NN5CCN(C)CC5)c(O)c4c3C2=O)NC(=O)/C(C)=C\C=C\[C@H](C)[C@H](O)[C@@H](C)[C@@H](O)[C@@H](C)[C@H](OC(C)=O)[C@@H]1C	36*	2	6	35*	-1	4	7	3
COc1cccc2c1C(=O)c1c(O)c3c(c(O)c1C2=O)C[C@@](O)(C(C)=O)C[C@@H]3O[C@H]1C[C@H](N)[C@H](O)[C@H](C)O1	72*	163*	45*	62*	/	162*	74*	48*	BSA TAMRA ctr=183*;TCR-CD3 inh conf=150*;PRMT1 confirm=169*
Cc1cccc(/C=C/C(=O)c2cc(Br)ccc(=O)c2O)c1	57*	37*	9	36*	1	1	59*	26
O=C(c1ccccc1)N1CCC(Oc2cccnc2)CC1	/	4	0	2	/	/	/	/
CC(C)CN1C(=O)[C@@]2(CC(=O)N(C)C2c2ccccc2)c2cc(-n3cc(CCCC#N)nn3)ccc21 (stereo not given in full)	/	-3	2	-3	/	/	/	/
O=C(NCc1ccccc1Cl)C1CCCN(c2nc3ccccc3o2)C1 (stereo not given)	/	13	2	5	/	/	/	/
Cc1cc(/C=N/Nc2ccc([N+](=O)[O-])cn2)c(C)n1-c1ccc(C(=O)O)cc1	41*	8	17	41*	2	3	12	59*
COc1cccc(N2CCN(CC(=O)Nc3ccccc3C(=O)NCCc3ccccc3)CC2)c1	-40	1	-3	7	-1	-8	/	/
COc1ccc(NC(=O)c2ccccc2NS(=O)(=O)c2ccc(C)cc2)c([N+](=O)[O-])c1	-9	-3	0	1	-4	-9	/	/
